Published values from different studies.
Each line is one published result; the experiments were not run side by side.
Target: Glycogen synthase kinase-3 beta (GSK3B, Homo sapiens, UniProt P49841)
Technique: competition with immobilised ligand

SMILES	assay	setting	remaining binding [%]
C[C@@H]1CN(c2ccc3ncc(-c4ccc5[nH]nc(C6CC6)c5c4)n3n2)C[C@H](C)O1	binding	0.5 µM	74
C[C@@H](c1ccc(-n2cnc3c(N)ncnc32)cc1)N1CCc2nn(C)c(Cc3ccccc3)c2C1=O	binding	0.1 µM	58
CC(C)(C)c1ccc(-c2nc(CBr)nn2-c2cccc(O)c2)cc1	cell-free assay	10 µM	81
Cc1nc(Cc2cccc(C(F)(F)F)c2)sc1-c1ccc(C(N)=O)nc1	cell-free assay	1 µM	100
Nc1ncc2c(n1)-c1c([nH]c3ccc(C#CC4CC4)cc13)CCCC2	binding	1 µM	98
C[C@H](c1ccnc(Nc2nc3ccc(-c4cc(N(C)C)ncn4)cc3[nH]2)c1)N1CCN(C(=O)CC(F)(F)F)CC1	cell-free assay	0.1 µM	100
O=C(NCC1CCOCC1)c1n[nH]cc1NC(=O)c1c(F)cccc1F	binding	1 µM	0.2
c1cnn2ncc(-c3ccnc(N4CCC45COC5)n3)c2c1	binding	1 µM	77
O=C(NCCCN1CCOCC1)c1ccc(Nc2nccc(-c3cc4ccccc4s3)n2)cc1	binding	1 µM	73
CN(CCCC(F)(F)F)c1nccc(-c2cnn3ncccc23)n1	binding	1 µM	87
O=C(c1ccc(Nc2nccc(-c3cc4ccccc4s3)n2)cc1)N1CCC(N2CCCC2)CC1	binding	1 µM	95
O=C(Nc1ccc(Oc2ccc(F)cc2)cc1)N1CCc2ncccc2[C@H]1c1ccc(F)cc1	cell-free assay	1 µM	100
O=C(NCCCN1CCOCC1)c1ccc(Nc2ncc(Cl)c(-c3ccc(Cl)s3)n2)cc1	binding	1 µM	95
CC(C)CC(=O)N1CCc2nc(-c3ccc(Br)cc3)nc(N(C)Cc3ccccc3)c2C1	cell-free assay	0.1 µM	100
C=CC(=O)N1CCC(C(=O)NCC(=O)N2CCN(c3nc(-c4cnc(N)nc4C(F)F)nc(N4CCOCC4)n3)CC2)CC1	binding	1 µM	74
COc1cc(-c2cn(C3CCc4ccccc4N(CC(F)(F)F)C3=O)nn2)ccc1-n1ccc(C)n1 (stereo not shown)	cell-free assay	1 µM	85
CNC(=O)[C@@H]1CC[C@@H](n2c(-c3ccc4cnccc4c3)nc3ccc(C(=O)NCc4cccc(C(N)=O)c4)cc32)C1	binding	1 µM	95
CN([C@@H]1CCc2c(CC(=O)O)c3ccccc3n2C1)S(=O)(=O)c1ccc(F)cc1	cell-free assay	1 µM	93
COc1cnc(Nc2cccc(S(N)(=O)=O)c2)nc1N1CCN(c2ccccc2)CC1	binding	1 µM	97
